Source: ChEMBL document CHEMBL4689842, “EUbOPEN Chemogenomics Library wave 1” (2021)

Test system: U2OS
Assay: Multiplex assay against U2OS
Type: toxicity, cell-based
Settings: human
Outline: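 Values for tubulin, mitochondrial-mass and membrane-permeability phenotypes are per cents of cells with healthy nuclei. These cells were identified by CellPathfinder machine-learning gating of live cells that had been stained at seeding with Hoechst33342, BioTracker Green Microtubule Cytoskeleton Dye, MitoTracker Red and Annexin V Alexa Fluor 680 and imaged on a CQ1 microscope at 37°C and 5% CO2 after compound addition. The gating first set Hoechst high-intensity objects apart from normal cells, then split normal cells into healthy, pyknosed or fragmented nuclei, and pyknosed cells into mitotic or apoptotic.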

[1] = 12 h, 1 µM, compound concentration 1 uM, replicate 1
[2] = 12 h, 1 µM, compound concentration 1 uM, replicate 2
[3] = 12 h, 10 µM, compound concentration 10 uM, replicate 1
[4] = 12 h, 10 µM, compound concentration 10 uM, replicate 2
[5] = 24 h, 1 µM, compound concentration 1 uM, replicate 1
[6] = 24 h, 1 µM, compound concentration 1 uM, replicate 2
[7] = 24 h, 10 µM, compound concentration 10 uM, replicate 1
[8] = 24 h, 10 µM, compound concentration 10 uM, replicate 2
[9] = 48 h, 1 µM, compound concentration 1 uM, replicate 1
[10] = 48 h, 1 µM, compound concentration 1 uM, replicate 2
[11] = 48 h, 10 µM, compound concentration 10 uM, replicate 1
[12] = 48 h, 10 µM, compound concentration 10 uM, replicate 2

Structure (SMILES): CCOc1cc(C(=O)N2CCC(N3CCN(C)CC3)CC2)ccc1Nc1ncc2c(n1)N(C1CCCC1)c1ccccc1C(=O)N2C
- Population Apoptotic (%) [1]: 73%
- Population Fragmented Nuclei (%) [1]: 14%
- Population Healthy Nuclei (%) [1]: 70%
- Population Hoechst High Intensity Objects (%) [1]: 6%
- Population Membrane Permeable-Phenotype (%) [1]: 8%
- Population Mitochondria Different-Phenotype (%) [1]: 75%
- Population Mitotic Cells (%) [1]: 26%
- Population Normal (%) [1]: 93%
- Population Pyknosed Nuclei (%) [1]: 15%
- Population Tubulin-Different-Phenotype (%) [1]: 69%
- Total Cell Count [1]: 153
- Population Apoptotic (%) [2]: 75%
- Population Fragmented Nuclei (%) [2]: 6%
- Population Healthy Nuclei (%) [2]: 80%
- Population Hoechst High Intensity Objects (%) [2]: 10%
- Population Membrane Permeable-Phenotype (%) [2]: 4%
- Population Mitochondria Different-Phenotype (%) [2]: 76%
- Population Mitotic Cells (%) [2]: 25%
- Population Normal (%) [2]: 89%
- Population Pyknosed Nuclei (%) [2]: 12%
- Population Tubulin-Different-Phenotype (%) [2]: 48%
- Total Cell Count [2]: 67
- Population Apoptotic (%) [3]: 83%
- Population Fragmented Nuclei (%) [3]: 19%
- Population Healthy Nuclei (%) [3]: 48%
- Population Hoechst High Intensity Objects (%) [3]: 7%
- Population Membrane Permeable-Phenotype (%) [3]: 95%
- Population Mitochondria Different-Phenotype (%) [3]: 97%
- Population Mitotic Cells (%) [3]: 16%
- Population Normal (%) [3]: 92%
- Population Pyknosed Nuclei (%) [3]: 32%
- Population Tubulin-Different-Phenotype (%) [3]: 100%
- Total Cell Count [3]: 181
- Population Apoptotic (%) [4]: 92%
- Population Fragmented Nuclei (%) [4]: 21%
- Population Healthy Nuclei (%) [4]: 50%
- Population Hoechst High Intensity Objects (%) [4]: 6%
- Population Membrane Permeable-Phenotype (%) [4]: 93%
- Population Mitotic Cells (%) [4]: 7%
- Population Normal (%) [4]: 93%
- Population Pyknosed Nuclei (%) [4]: 27%
- Total Cell Count [4]: 69
- Population Apoptotic (%) [5]: 50%
- Population Healthy Nuclei (%) [5]: 61%
- Population Hoechst High Intensity Objects (%) [5]: 4%
- Population Membrane Permeable-Phenotype (%) [5]: 2%
- Population Mitochondria Different-Phenotype (%) [5]: 64%
- Population Mitotic Cells (%) [5]: 50%
- Population Normal (%) [5]: 95%
- Population Pyknosed Nuclei (%) [5]: 22%
- Population Tubulin-Different-Phenotype (%) [5]: 17%
- Total Cell Count [5]: 142
- Population Apoptotic (%) [6]: 22%
- Population Fragmented Nuclei (%) [6]: 16%
- Population Healthy Nuclei (%) [6]: 72%
- Population Hoechst High Intensity Objects (%) [6]: 5%
- Population Membrane Permeable-Phenotype (%) [6]: 5%
- Population Mitochondria Different-Phenotype (%) [6]: 65%
- Population Mitotic Cells (%) [6]: 77%
- Population Normal (%) [6]: 94%
- Population Pyknosed Nuclei (%) [6]: 11%
- Population Tubulin-Different-Phenotype (%) [6]: 27%
- Total Cell Count [6]: 71
- Population Apoptotic (%) [7]: 92%
- Population Fragmented Nuclei (%) [7]: 23%
- Population Healthy Nuclei (%) [7]: 17%
- Population Hoechst High Intensity Objects (%) [7]: 7%
- Population Membrane Permeable-Phenotype (%) [7]: 93%
- Population Mitochondria Different-Phenotype (%) [7]: 100%
- Population Mitotic Cells (%) [7]: 7%
- Population Normal (%) [7]: 92%
- Total Cell Count [7]: 215
- Population Apoptotic (%) [8]: 88%
- Population Fragmented Nuclei (%) [8]: 10%
- Population Healthy Nuclei (%) [8]: 30%
- Population Hoechst High Intensity Objects (%) [8]: 11%
- Population Membrane Permeable-Phenotype (%) [8]: 100%
- Population Mitochondria Different-Phenotype (%) [8]: 96%
- Population Mitotic Cells (%) [8]: 11%
- Population Normal (%) [8]: 88%
- Population Pyknosed Nuclei (%) [8]: 59%
- Population Tubulin-Different-Phenotype (%) [8]: 100%
- Total Cell Count [8]: 85
- Population Apoptotic (%) [9]: 53%
- Population Fragmented Nuclei (%) [9]: 15%
- Population Healthy Nuclei (%) [9]: 64%
- Population Hoechst High Intensity Objects (%) [9]: 3%
- Population Membrane Permeable-Phenotype (%) [9]: 1%
- Population Mitochondria Different-Phenotype (%) [9]: 28%
- Population Mitotic Cells (%) [9]: 46%
- Population Normal (%) [9]: 96%
- Population Pyknosed Nuclei (%) [9]: 19%
- Population Tubulin-Different-Phenotype (%) [9]: 9%
- Total Cell Count [9]: 151
- Population Apoptotic (%) [10]: 42%
- Population Fragmented Nuclei (%) [10]: 13%
- Population Healthy Nuclei (%) [10]: 72%
- Population Hoechst High Intensity Objects (%) [10]: 5%
- Population Membrane Permeable-Phenotype (%) [10]: 12%
- Population Mitochondria Different-Phenotype (%) [10]: 40%
- Population Mitotic Cells (%) [10]: 57%
- Population Normal (%) [10]: 94%
- Population Pyknosed Nuclei (%) [10]: 14%
- Population Tubulin-Different-Phenotype (%) [10]: 25%
- Total Cell Count [10]: 81
- Population Apoptotic (%) [11]: 93%
- Population Fragmented Nuclei (%) [11]: 34%
- Population Healthy Nuclei (%) [11]: 1%
- Population Hoechst High Intensity Objects (%) [11]: 14%
- Population Membrane Permeable-Phenotype (%) [11]: 100%
- Population Mitochondria Different-Phenotype (%) [11]: 100%
- Population Mitotic Cells (%) [11]: 6%
- Population Normal (%) [11]: 85%
- Population Pyknosed Nuclei (%) [11]: 63%
- Population Tubulin-Different-Phenotype (%) [11]: 100%
- Total Cell Count [11]: 281
- Population Apoptotic (%) [12]: 100%
- Population Fragmented Nuclei (%) [12]: 16%
- Population Healthy Nuclei (%) [12]: 20%
- Population Hoechst High Intensity Objects (%) [12]: 18%
- Population Membrane Permeable-Phenotype (%) [12]: 93%
- Population Mitochondria Different-Phenotype (%) [12]: 86%
- Population Mitotic Cells (%) [12]: 0%
- Population Normal (%) [12]: 81%
- Population Pyknosed Nuclei (%) [12]: 62%
- Population Tubulin-Different-Phenotype (%) [12]: 93%
- Total Cell Count [12]: 103
